Test results as given in ChEMBL document CHEMBL1150340, “Synthesis of 5'-functionalized nucleosides: S-Adenosylhomocysteine analogues with the carbon-5' and sulfur atoms replaced by a vinyl or halovinyl unit” (Bioorg Med Chem, 2008).

What was measured:
[1] = biological target: Adenosylhomocysteinase (Homo sapiens) (UniProt P23526); assay: Inhibition of human S-adenosyl-L-homocysteine hydrolase after 20 mins
[2] = biological target: Adenosylhomocysteinase (Homo sapiens) (UniProt P23526); assay: Inhibition of human S-adenosyl-L-homocysteine hydrolase at 281 uM after 0.5 hrs
Method in brief: (§1)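 Human AdoHcy hydrolase (204 nM) was preincubated with inhibitor in buffer A (50 mM, pH 7.2, 1 mM EDTA) at 22 °C, for 0.5 h or 4 h. Residual activity was then read in the synthetic direction: an aliquot was diluted into buffer A with 0.5 mM Ado and 0.5 mM Hcy, held 12 min at 37 °C, and stopped with HClO₄. Duplicates were averaged.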

[3] = biological target: Adenosylhomocysteinase (Homo sapiens) (UniProt P23526); assay: Inhibition of human S-adenosyl-L-homocysteine hydrolase at 281 uM after 4 hrs; method in brief: as §1

Adenosylhomocysteinase (Homo sapiens), sequence (P23526 2-432 limits assumed): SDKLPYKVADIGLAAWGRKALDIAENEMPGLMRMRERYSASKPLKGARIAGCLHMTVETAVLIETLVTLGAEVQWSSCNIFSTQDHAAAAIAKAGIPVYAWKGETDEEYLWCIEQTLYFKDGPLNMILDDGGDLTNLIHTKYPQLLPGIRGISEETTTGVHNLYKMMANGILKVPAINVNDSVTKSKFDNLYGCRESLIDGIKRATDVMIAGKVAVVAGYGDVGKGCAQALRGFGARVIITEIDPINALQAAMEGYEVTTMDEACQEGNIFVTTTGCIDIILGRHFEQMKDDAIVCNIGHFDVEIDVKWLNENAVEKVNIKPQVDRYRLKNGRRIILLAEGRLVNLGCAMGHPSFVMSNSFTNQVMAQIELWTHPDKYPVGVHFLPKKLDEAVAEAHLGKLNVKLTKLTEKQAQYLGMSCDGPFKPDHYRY

SMILES	inhibition [1] [%]	inhibition [2] [%]	inhibition [3] [%]
CCOC(=O)/C=C/C=C\[C@H]1O[C@@H](n2cnc3c(N)ncnc32)[C@H](O)[C@@H]1O	98.2		
Nc1ncnc2c1ncn2[C@@H]1O[C@H](/C=C/CCCC(=O)O)[C@@H](O)[C@H]1O		28.5	92.4
COC(=O)CC/C=C\[C@H]1O[C@@H](n2cnc3c(N)ncnc32)[C@H](O)[C@@H]1O		68.1	
CCOC(=O)CCC/C=C/[C@H]1O[C@@H](n2cnc3c(N)ncnc32)[C@H](O)[C@@H]1O		81	

Now from value to compound:

inhibition [1] [%]	inhibition [2] [%]	inhibition [3] [%]	SMILES
	14.1		CCOC(=O)CCC/C(F)=C\[C@H]1O[C@@H](n2cnc3c(N)ncnc32)[C@H](O)[C@@H]1O
	15.2	35.2	Nc1ncnc2c1ncn2[C@@H]1O[C@H](/C=C(/F)CCCC(=O)O)[C@@H](O)[C@H]1O
	50.5	95.5	Nc1ncnc2c1ncn2[C@@H]1O[C@H](/C=C\CCC(=O)O)[C@@H](O)[C@H]1O
96.4			CCOC(=O)/C=C/C=C/[C@H]1O[C@@H](n2cnc3c(N)ncnc32)[C@H](O)[C@@H]1O
